Data reported in ChEMBL document CHEMBL1130274, “Fibrinogen receptor (GPIIb-IIIa) antagonists derived from 5,6-bicyclic templates. Amidinoindoles, amidinoindazoles, and amidinobenzofurans containing the N-alpha-sulfonamide carboxylic acid function as potent platelet aggregation inhibitors” (J Med Chem, 1997).

How the values were obtained:
Type in all cases: protein-complex assay
[1] = molecular target: Integrin alpha-IIb/beta-3 (Homo sapiens, UniProt P05106+P08514); assay: Inhibitory activity of fibrinogen binding to purified immobilized glycoprotein (fibrinogen receptor).
Integrin alpha-V/beta-3 [2] = molecular target: T1, Integrin alpha-V/beta-3 (Homo sapiens, UniProt P05106+P06756); assay: Inhibition of vitronectin binding to the purified immobilized vitronectin receptor (alpha v, beta 3).
In short: (§1)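 Solid-phase microtiter assay. Purified integrin (GPIIb-IIIa or αvβ3) was coated at 1 μg/well overnight at 4 °C in Tris pH 7.4 buffer with CaCl2, then blocked with 35 mg/mL BSA for 2–3 h. Biotinylated fibrinogen or vitronectin (20 nM final) plus compound was incubated 3 h at room temperature. Bound ligand was detected with alkaline phosphatase anti-biotin antibody and pNPP at 405 nm.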

Integrin alpha-V/beta-3 [3] = molecular target: T1, Integrin alpha-V/beta-3; assay: Inhibition of vitronectin binding to purified immobilized vitronectin receptor alpha v beta3; in short: as §1

Integrin alpha-IIb/beta-3, sequence (P05106 27-788 limits assumed): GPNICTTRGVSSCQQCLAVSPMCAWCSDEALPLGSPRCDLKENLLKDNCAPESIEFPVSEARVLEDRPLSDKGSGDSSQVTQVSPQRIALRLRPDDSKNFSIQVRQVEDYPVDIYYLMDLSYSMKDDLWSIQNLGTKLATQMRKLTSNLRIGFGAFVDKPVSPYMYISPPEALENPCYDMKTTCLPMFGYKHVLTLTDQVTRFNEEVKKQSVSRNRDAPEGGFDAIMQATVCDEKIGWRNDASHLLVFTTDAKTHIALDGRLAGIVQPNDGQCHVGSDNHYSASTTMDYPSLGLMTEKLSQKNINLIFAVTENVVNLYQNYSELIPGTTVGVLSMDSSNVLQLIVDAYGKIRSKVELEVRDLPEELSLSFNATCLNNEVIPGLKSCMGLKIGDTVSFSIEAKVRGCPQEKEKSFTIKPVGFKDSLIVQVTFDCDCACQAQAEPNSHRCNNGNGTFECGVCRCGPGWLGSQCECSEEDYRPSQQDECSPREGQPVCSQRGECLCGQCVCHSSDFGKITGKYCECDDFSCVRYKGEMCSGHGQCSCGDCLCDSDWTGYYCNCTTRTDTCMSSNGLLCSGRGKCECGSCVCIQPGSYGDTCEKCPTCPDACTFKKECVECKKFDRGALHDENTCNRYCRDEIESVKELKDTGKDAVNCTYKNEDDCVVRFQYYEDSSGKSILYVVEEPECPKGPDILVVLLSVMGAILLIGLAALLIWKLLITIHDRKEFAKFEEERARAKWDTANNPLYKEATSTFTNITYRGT
Integrin alpha-IIb/beta-3, sequence (P08514 32-887 limits assumed): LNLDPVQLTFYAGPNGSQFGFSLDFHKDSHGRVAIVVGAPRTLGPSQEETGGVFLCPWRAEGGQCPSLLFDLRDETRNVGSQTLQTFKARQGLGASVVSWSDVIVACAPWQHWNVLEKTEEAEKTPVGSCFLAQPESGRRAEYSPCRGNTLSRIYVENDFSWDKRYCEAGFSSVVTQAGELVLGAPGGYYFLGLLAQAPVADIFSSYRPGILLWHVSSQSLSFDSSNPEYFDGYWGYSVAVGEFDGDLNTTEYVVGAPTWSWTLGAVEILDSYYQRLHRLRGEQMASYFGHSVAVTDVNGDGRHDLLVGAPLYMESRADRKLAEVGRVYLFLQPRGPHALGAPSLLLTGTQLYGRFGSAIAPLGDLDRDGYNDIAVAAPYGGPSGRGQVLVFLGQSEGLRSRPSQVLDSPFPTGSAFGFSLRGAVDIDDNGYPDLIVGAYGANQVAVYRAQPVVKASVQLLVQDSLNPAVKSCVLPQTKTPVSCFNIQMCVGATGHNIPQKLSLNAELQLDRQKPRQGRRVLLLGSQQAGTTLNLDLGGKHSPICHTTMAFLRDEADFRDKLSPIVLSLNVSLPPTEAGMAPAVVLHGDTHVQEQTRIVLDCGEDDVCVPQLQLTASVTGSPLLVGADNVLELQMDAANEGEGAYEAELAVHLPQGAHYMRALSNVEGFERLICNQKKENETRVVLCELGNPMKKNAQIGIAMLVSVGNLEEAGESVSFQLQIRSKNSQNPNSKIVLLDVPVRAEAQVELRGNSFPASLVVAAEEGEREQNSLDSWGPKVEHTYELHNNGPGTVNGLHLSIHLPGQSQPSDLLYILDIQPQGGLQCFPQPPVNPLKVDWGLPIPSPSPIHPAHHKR
Integrin alpha-IIb/beta-3, sequence (P08514 891-1039 limits assumed): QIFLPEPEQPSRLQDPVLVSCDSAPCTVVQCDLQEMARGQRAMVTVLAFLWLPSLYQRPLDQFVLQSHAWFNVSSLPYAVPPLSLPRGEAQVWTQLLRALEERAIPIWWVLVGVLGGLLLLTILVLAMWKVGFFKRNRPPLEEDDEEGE
T1 sequence (P05106 27-788 limits assumed): as the sequence (P05106 27-788 limits assumed) above
T1 sequence (P06756 31-889 limits assumed): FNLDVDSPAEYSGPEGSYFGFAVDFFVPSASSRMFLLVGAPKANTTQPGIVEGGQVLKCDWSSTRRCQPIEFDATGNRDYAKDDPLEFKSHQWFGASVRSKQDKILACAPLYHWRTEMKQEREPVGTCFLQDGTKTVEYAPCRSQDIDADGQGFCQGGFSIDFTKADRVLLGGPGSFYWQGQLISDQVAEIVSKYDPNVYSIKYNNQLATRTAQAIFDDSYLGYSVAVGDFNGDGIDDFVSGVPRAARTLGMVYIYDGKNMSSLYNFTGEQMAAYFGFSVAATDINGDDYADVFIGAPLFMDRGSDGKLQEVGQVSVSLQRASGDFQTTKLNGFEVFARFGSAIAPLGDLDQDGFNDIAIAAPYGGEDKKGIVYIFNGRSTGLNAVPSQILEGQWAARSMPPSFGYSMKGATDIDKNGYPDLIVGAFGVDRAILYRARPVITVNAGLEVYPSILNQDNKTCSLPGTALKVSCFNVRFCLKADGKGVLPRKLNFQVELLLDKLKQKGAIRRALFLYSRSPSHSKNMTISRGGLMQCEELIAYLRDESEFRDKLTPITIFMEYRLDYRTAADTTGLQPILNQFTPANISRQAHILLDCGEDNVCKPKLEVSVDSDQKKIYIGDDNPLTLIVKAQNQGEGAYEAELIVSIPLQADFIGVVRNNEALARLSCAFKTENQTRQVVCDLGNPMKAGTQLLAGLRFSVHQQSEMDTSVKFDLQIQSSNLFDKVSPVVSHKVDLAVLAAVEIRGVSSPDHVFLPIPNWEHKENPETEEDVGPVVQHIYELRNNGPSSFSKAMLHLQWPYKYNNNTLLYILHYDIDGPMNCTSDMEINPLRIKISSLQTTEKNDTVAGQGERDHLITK
T1 sequence (P06756 891-1048 limits assumed): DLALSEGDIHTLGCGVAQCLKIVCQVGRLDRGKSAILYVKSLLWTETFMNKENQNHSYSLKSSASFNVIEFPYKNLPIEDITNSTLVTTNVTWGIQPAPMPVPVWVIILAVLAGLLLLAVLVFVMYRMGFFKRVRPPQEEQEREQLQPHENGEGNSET

IC50 [1] [nM]	IC50 (Integrin alpha-V/beta-3 [2]) [µM]	IC50 (Integrin alpha-V/beta-3 [3]) [µM]	Compound
2	> 100		CCCCS(=O)(=O)NC(CNC(=O)CCNC(=O)c1[nH]nc2cc(C(=N)N)ccc12)C(=O)O (stereo not given)
125	> 100		N=C(N)c1ccc2oc(C(=O)NCCC(=O)NC(CC(=O)O)c3cc(F)ccc3F)cc2c1 (stereo not given)
40	> 100		N=C(N)c1ccc2oc(C(=O)NCCC(=O)NC[C@H](N)C(=O)O)cc2c1
20		> 100	CN(CCC(=O)NC(CC(=O)O)c1ccccc1)C(=O)c1cc2cc(C(=N)N)ccc2[nH]1 (stereo not given)
100	> 100		N=C(N)c1ccc2oc(C(=O)NCCC(=O)NC(CC(=O)O)c3cc(F)cc(F)c3)cc2c1 (stereo not given)
1.8	> 100		N=C(N)c1ccc2oc(C(=O)NCCC(=O)NC[C@H](NS(=O)(=O)c3ccccc3)C(=O)O)cc2c1
500			N=C(N)c1ccc2oc(C(=O)N3Cc4ccccc4CC3C(=O)NC(CC(=O)O)c3ccccc3)cc2c1 (stereo not given)
6000			N=C(N)c1ccc2[nH]c(C(=O)N3CCC(C(=O)NC(CC(=O)O)c4ccccc4)CC3)cc2c1 (stereo not given)
2	> 100		N=C(N)c1ccc2oc(C(=O)NCCC(=O)NC[C@H](NS(=O)(=O)c3ccc(I)cc3)C(=O)O)cc2c1
50000			N=C(N)c1ccc2[nH]c(C(=O)Nc3cccc(C(=O)NC(CC(=O)O)c4ccccc4)c3)cc2c1 (stereo not given)
200	> 100		N=C(N)c1ccc2oc(C(=O)NCCC(=O)NC(CC(=O)O)c3ccc(F)c(F)c3)cc2c1 (stereo not given)
2	> 100		CCCCS(=O)(=O)N[C@@H](CNC(=O)CCNC(=O)c1cc2cc(C(=N)N)ccc2o1)C(=O)O
400			N=C(N)c1ccc2oc(C(=O)N3CCCC(C(=O)NC(CC(=O)O)c4ccccc4)C3)cc2c1 (stereo not given)
40	> 100		C#CC(CC(=O)O)NC(=O)CCNC(=O)c1cc2cc(C(=N)N)ccc2o1 (stereo not given)
10000			CN(CC(=O)NC(CC(=O)O)c1ccccc1)C(=O)c1cc2cc(C(=N)N)ccc2[nH]1 (stereo not given)
40	> 100		N=C(N)c1ccc2oc(C(=O)NCCC(=O)NC(CC(=O)O)C(F)(F)F)cc2c1 (stereo not given)

IC50 [1] [nM]	IC50 (Integrin alpha-V/beta-3 [2]) [µM]	IC50 (Integrin alpha-V/beta-3 [3]) [µM]	Compound
> 100000			CC(C)(NC(=O)c1cc2cc(C(=N)N)ccc2[nH]1)C(=O)NC(CC(=O)O)c1ccccc1 (stereo not given)
2	> 100		CN(C)c1cccc2c(S(=O)(=O)N[C@@H](CNC(=O)CCNC(=O)c3cc4cc(C(=N)N)ccc4o3)C(=O)O)cccc12
20	> 100		CC(CC(=O)NC(CC(=O)O)c1ccccc1)NC(=O)c1cc2cc(C(=N)N)ccc2o1 (stereo not given)
40	100		N=C(N)c1ccc2oc(C(=O)NCCC(=O)NC(CC(=O)O)c3cccnc3)cc2c1 (stereo not given)
150	> 100		CN(CCC(=O)NC(CC(=O)O)c1ccccc1)C(=O)c1cc2cc(C(=N)N)ccc2o1 (stereo not given)
20	> 100		N=C(N)c1ccc2oc(C(=O)NCCC(=O)NCCC(=O)O)cc2c1
10000			N=C(N)c1ccc2[nH]c(C(=O)NCC(=O)NC(CC(=O)O)c3ccccc3)cc2c1 (stereo not given)
2	> 100		CCCCS(=O)(=O)NC(CNC(=O)CCNC(=O)c1c[nH]c2cc(C(=N)N)ccc12)C(=O)O (stereo not given)
300			N=C(N)c1ccc2oc(C(=O)NCC(=O)NC(CC(=O)O)c3ccccc3)cc2c1 (stereo not given)
10000			N=C(N)c1ccc2[nH]c(C(=O)NC(CC(=O)NC(CC(=O)O)c3ccccc3)C(F)(F)F)cc2c1 (stereo not given)
40			COc1ccc(C(CC(=O)O)NC(=O)CCNC(=O)c2cc3cc(C(=N)N)ccc3o2)cc1OC (stereo not given)
2500	125		CC(CC(=O)NC(CC(=O)O)c1ccccc1)NC(=O)c1cc2cc(C(=N)N)ccc2[nH]1 (stereo not given)
150	60		N=C(N)c1ccc2oc(C(=O)NCCC(=O)NC(CC(=O)O)c3ccccc3)cc2c1 (stereo not given)
1000			N=C(N)c1ccc2oc(C(=O)N3CCC[C@@H]3C(=O)NC(CC(=O)O)c3ccccc3)cc2c1 (stereo not given in full)
1000			N=C(N)c1ccc2[nH]c(C(=O)NCCC(=O)NC(CC(=O)O)c3ccccc3)cc2c1 (stereo not given)
